Results taken from ChEMBL document CHEMBL5674869, “The Histone Methyltransferase Inhibitor A-366 Uncovers a Role for G9a/GLP in the Epigenetics of Leukemia” (PLoS One, 2015).
Activity calls are given as the source filed them. No cut-off for these calls is given here.

Tests used:
HT-1080 = assay: Antiproliferative activity against human HT-1080 cells after 2 days by Cell-Titer-Glo assay; assay type: functional, cell-based; conditions: HT-1080, 48 h
How it was run: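 ATCC tumor lines were grown in their recommended media with 10% FBS and STR-authenticated. Cells were exposed to compound for the stated number of days. Viable cells were read by CellTiter-Glo endpoint. Inhibition was the ratio of treated to untreated wells, with cell-free wells set as 100% inhibition. The EC50 was taken from the dose response.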

MV4-11 [1] = assay: Antiproliferative activity against human MV4-11 cells after 14 days by Cell-titer Glo assay; assay type: functional, cell-based; conditions: time 14.0 day
How it was run: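 Leukemia cells (MV4;11 or HL-60) in medium with 10% FBS were treated with a dose range of compound for 14 days. Proliferation was read by CellTiter-Glo endpoint, with inhibition set against untreated controls and cell-free wells as 100% inhibition. Viability was also measured in parallel by trypan blue exclusion.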

[2] = Cytotoxicity against human PBMC cells assessed as effect on cell viability after 48 hrs by Cell-titerGlo assay; assay type: toxicity, cell-based
How it was run: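 PBMCs from two human donors were pooled and grown in AIM-V medium. Cells were treated with compound for 48 h. Viability was read by CellTiter-Glo endpoint.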

MV4-11 [3] = assay: Induction of cell morphology change in human MV4-11 cells assessed as increase in cytoplasm-nucleus ratio and nuclear lobulation at 5 uM after 10 days by Wright- Geimsa staining analysis; assay type: functional, cell-based; conditions: time 10.0 day
How it was run: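 MV4;11 cells exposed to DMSO or 5 μM compound for 10 days, then stained with a Wright-Giemsa kit. Morphology was examined for cytoplasm:nucleus ratio and nuclear lobulation.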

EC50 (HT-1080)	Compound	Activity (MV4-11 [1])	Activity [2]	Activity (MV4-11 [3])
1.4 µM	COc1cc2c(NC3CCN(C(C)C)CC3)nc(C3CCCCC3)nc2cc1OCCCN1CCCC1	–	–	–
–	COc1cc2c(cc1OCCCN1CCCC1)N=C(N)C21CCC1	Active	Non-Toxic	Active
